ChEMBL document CHEMBL4251751 (J Med Chem, 2018)
In brackets after ≈: the same amount, converted by molar mass. Activity calls are given as the source filed them. No cut-off for these calls is given here.

Key:
[1] = molecular target: T1, Peroxisome proliferator-activated receptor gamma (Mus musculus, UniProt P37238); assay: Agonist activity at PPARgamma in mouse 3T3-L1 cells assessed as induction of adipocyte differentiation at 1 uM after 15 days by Oil Red O staining-based assay; assay type: cell-based; settings: 3t3-l1, 360 h
T1 sequence (P37238 whole entry): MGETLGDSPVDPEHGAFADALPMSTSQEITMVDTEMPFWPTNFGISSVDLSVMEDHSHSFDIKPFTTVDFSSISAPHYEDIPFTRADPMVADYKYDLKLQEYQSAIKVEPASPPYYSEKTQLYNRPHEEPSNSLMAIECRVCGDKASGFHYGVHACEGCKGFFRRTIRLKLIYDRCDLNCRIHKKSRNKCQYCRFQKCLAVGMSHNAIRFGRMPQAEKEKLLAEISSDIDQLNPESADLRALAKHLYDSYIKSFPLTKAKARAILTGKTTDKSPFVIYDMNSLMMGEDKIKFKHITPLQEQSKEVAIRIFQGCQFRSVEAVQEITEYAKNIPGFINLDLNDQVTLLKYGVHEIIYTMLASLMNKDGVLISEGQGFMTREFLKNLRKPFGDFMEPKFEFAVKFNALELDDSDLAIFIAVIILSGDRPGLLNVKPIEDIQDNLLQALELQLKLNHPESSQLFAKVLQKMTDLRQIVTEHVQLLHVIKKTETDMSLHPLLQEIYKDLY

[2] = molecular target: T2, Peroxisome proliferator-activated receptor gamma (Mus musculus) (UniProt P37238); assay: Agonist activity at PPARgamma in mouse 3T3-L1 cells assessed as increase in CPT1A mRNA expression at 1 uM after 15 days by quantitative real-time PCR method; assay type: cell-based
T2 sequence (whole entry): T1 sequence (P37238 whole entry)

[3] = molecular target: T1, Peroxisome proliferator-activated receptor gamma; assay: Agonist activity at PPARgamma in mouse 3T3-L1 cells assessed as increase in CD36 mRNA expression at 1 uM after 15 days by quantitative real-time PCR method; assay type: cell-based; settings: 3t3-l1, 360 h
[4] = molecular target: T3, Bifunctional epoxide hydrolase 2 (Homo sapiens, UniProt P34913); assay: Inhibition of recombinant human sEH using PHOME as substrate preincubated for 30 mins followed by substrate addition and measured after 30 mins by spectrofluorimetry
T3 sequence (P34913 whole entry): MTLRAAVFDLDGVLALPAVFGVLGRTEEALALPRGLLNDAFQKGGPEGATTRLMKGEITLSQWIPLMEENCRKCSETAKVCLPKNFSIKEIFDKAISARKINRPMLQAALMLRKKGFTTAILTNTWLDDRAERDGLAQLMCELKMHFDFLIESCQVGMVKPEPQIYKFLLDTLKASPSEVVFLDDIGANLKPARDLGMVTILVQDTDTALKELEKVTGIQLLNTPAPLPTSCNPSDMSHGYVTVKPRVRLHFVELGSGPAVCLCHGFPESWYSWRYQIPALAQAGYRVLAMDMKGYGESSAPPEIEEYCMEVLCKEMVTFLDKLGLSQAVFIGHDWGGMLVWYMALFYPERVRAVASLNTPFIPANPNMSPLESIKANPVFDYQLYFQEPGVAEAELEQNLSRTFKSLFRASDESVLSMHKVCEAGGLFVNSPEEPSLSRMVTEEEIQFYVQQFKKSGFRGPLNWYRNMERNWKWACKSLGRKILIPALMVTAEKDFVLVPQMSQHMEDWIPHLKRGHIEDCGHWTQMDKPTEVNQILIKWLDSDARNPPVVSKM

[5] = molecular target: T4, Cysteinyl leukotriene receptor 1 (Homo sapiens, UniProt Q9Y271); assay: Antagonist potency at human CysLT1R expressed in African green monkey COS7 cells assessed as inhibition of LTD4-induced Ca2+ levels after 60 mins by fura-2/AM-fluorescence based spectrofluorimetry; assay type: functional, cell-based; settings: read-out: pA2 (converted)
T4 sequence (Q9Y271 whole entry): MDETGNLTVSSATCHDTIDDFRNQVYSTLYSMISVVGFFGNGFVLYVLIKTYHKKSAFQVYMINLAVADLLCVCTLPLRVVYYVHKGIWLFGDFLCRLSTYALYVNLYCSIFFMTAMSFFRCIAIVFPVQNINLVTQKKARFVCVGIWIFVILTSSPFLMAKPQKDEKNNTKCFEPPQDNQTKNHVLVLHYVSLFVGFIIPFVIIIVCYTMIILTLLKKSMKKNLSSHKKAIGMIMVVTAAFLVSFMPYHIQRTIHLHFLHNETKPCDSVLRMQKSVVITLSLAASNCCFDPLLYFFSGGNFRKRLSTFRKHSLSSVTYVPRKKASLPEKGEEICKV

[6] = molecular target: T5, Peroxisome proliferator-activated receptor gamma (Homo sapiens, UniProt P37231); assay: Partial agonist activity at human PPARgamma LBD expressed HEK293T cells after 12 to 14 hrs by dual-glo luciferase reporter gene assay
T5 sequence (P37231 whole entry): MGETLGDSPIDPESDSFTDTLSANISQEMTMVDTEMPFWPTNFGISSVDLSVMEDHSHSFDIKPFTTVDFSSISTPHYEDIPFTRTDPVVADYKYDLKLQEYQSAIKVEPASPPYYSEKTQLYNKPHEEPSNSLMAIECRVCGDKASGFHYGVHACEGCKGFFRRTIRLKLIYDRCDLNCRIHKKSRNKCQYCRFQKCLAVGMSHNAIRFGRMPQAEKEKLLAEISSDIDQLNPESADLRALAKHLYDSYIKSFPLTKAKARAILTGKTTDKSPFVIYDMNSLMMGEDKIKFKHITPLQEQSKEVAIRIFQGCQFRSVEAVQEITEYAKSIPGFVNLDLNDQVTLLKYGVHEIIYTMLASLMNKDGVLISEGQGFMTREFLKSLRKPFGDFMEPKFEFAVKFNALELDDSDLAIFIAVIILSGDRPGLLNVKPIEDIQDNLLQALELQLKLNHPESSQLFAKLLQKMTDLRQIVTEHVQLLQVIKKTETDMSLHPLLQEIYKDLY

[7] = Metabolic stability in Sprague-Dawley rat liver microsomes assessed as compound remaining at 10 uM in presence of NADPH regenerating system after 4 hrs by HPLC analysis; assay type: ADME, microsome; settings: read-out: Stability
[8] = molecular target: T6, Nuclear receptor subfamily 1 group I member 2 (Homo sapiens, UniProt O75469); assay: Agonist activity at human PXR LBD expressed HEK293T cells at 10 uM after 12 to 14 hrs by dual-glo luciferase reporter gene assay; assay type: ADME
T6 sequence (O75469 whole entry): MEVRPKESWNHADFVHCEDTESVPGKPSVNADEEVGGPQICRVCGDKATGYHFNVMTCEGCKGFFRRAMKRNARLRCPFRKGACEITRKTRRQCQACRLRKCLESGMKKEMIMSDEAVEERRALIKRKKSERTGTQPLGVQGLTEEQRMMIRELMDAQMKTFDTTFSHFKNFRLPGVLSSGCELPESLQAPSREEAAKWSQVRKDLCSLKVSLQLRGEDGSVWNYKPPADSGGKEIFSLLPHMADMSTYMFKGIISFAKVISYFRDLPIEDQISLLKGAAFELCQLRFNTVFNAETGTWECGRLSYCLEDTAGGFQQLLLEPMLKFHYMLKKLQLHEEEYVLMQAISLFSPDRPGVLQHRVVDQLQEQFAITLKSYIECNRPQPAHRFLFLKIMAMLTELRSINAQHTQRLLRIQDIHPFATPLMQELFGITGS

Mus musculus [9] = assay: Anti-inflammatory activity in zymosan-induced paw edema C57BL/6N mouse model assessed as reduction in paw edema at 10 mg/kg, po via gavage pretreated for 30 mins followed by zymosan injection and measured after 24 hrs post zymosan injection by plethysmometry; assay type: functional, organism-based
In short: (§1)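 Zymosan was injected intraplantar into one hindpaw of C57BL/6N mice. Test compound or vehicle was given orally at 10 mg/kg 30 min beforehand. Paw edema was measured by plethysmometry at 8 h and 24 h after zymosan, with the contralateral hindpaw as a control.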

[10] = molecular target: T7, Nuclear receptor subfamily 1 group I member 3 (Homo sapiens, UniProt Q14994); assay: Agonist activity at human CAR LBD expressed HEK293T cells at 10 uM after 12 to 14 hrs by dual-glo luciferase reporter gene assay; assay type: ADME
T7 sequence (Q14994 whole entry): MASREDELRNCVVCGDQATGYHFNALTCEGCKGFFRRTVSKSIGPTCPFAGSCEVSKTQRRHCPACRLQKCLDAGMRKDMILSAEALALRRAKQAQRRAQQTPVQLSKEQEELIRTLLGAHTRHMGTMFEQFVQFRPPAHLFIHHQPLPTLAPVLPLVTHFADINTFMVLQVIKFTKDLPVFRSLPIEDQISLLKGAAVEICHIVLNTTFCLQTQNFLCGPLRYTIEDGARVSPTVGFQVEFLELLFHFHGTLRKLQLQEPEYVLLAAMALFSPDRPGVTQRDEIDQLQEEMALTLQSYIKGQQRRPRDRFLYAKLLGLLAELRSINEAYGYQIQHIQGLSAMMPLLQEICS

[11] = Aqueous solubility of the compound at 5 mg after 24 hrs by HPLC analysis; assay type: physicochemical; settings: water
Mus musculus [12] = assay: Anti-inflammatory activity in zymosan-induced paw edema C57BL/6N mouse model assessed as reduction in paw edema at 10 mg/kg, po via gavage pretreated for 30 mins followed by zymosan injection and measured after 8 hrs post zymosan injection by plethysmometry; assay type: functional, organism-based; in short: as §1
[13] = Lipophilicity, log D of the compound at 30 uM at pH 7.4 by HPLC method; assay type: physicochemical; settings: buffer

SMILES | IC50 [4] [nM] | Kb [5] [nM] | EC50 [6] [nM] | further results
CN(CCOc1ccc(CC2SC(=O)NC2=O)cc1)c1ccccn1 (centres undefined) [ROSIGLITAZONE] | – | – | – | Activity [1]: Active; Activity [2]: Active; Activity [3]: Active
COc1cc(C(=O)NS(=O)(=O)c2ccccc2C)ccc1Cc1cn(C)c2ccc(NC(=O)NC3CCCC3)cc12 | 590 | 0.794 | 2490 | –
COc1cc(C(=O)NS(=O)(=O)c2ccccc2C)ccc1Cc1cn(C)c2ccc(NC(=O)OC3CCCC3)cc12 [ZAFIRLUKAST] | 2000 | – | 2440 | remaining at 4 h, 10 µM [7]: 73%; Activity [8]: Active; Activity (Mus musculus [9]): inactive; Activity [10]: Active; solubility at 24 h [11]: 0.14 µg/mL (≈ 0.243 µM); Activity (Mus musculus [12]): inactive; logD at 30 µM [13]: 2.47

More lines, in order of falling IC50 [4], values ahead:

IC50 [4] [nM] | Kb [5] [nM] | EC50 [6] [nM] | SMILES | further results
550 | 6.31 | 740 | COc1cc(C(=O)NS(=O)(=O)c2cc(Cl)cc(Cl)c2)ccc1Cc1cn(C)c2ccc(NC(=O)NC3CCCCC3)cc12 | –
410 | 12.6 | 200 | COc1cc(C(=O)NS(=O)(=O)c2cccc(F)c2)ccc1Cc1cn(C)c2ccc(NC(=O)NC3CCCCC3)cc12 | –
150 | 25.1 | 670 | COc1cc(C(=O)NS(=O)(=O)c2ccccc2C)ccc1Cc1cn(C)c2ccc(NC(=O)NC3CCCCC3)cc12 | –
